Measured values taken from article PMC6249066 (Journal of medicinal chemistry, 2018).

What was measured:
SEM cells [1] = assay: Proliferation assay; format: cell-based; details: at IC50 or 2x IC50 concentrations
How it was run: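 SEM cells (RPMI1640, 10% FCS, 37°C, 5% CO2) treated with test compound. Viable cells counted every 24 h by trypan blue exclusion on an automated cell counter.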

human HDAC2 = human HDAC2 (Homo sapiens, UniProt Q92769); assay: HDAC IC50 profiling, fluorescence-based assay; format: biochemical; details: result in words
human HDAC1 = human HDAC1 (Homo sapiens, UniProt Q13547); assay: HDAC IC50 profiling, fluorescence-based assay; format: biochemical; details: result in words
[2] = tested on: primary BCP-ALL cells derived from four therapy-refractory patients; format: cell-based; details: Homo sapiens, read-out: IC50 values, range over four patients
[3] = tested on: acetyl-α-tubulin, acetyl-Histone H3, PARP in HL-60, SEM and SUP-B15r cells; assay: Western blotting of cell lysates; format: cell-based; details: 24 h
How it was run: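 HL-60 and SEM cells (RPMI1640, 10% FCS, 37°C, 5% CO2) and TKI-resistant SUP-B15r cells (McCoy's 5A, 20% FCS) exposed to test compound or reference HDAC/proteasome inhibitors for 24 h. Lysates immunoblotted for acetyl-α-tubulin, acetyl-histone H3, PARP and GAPDH.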

human HDAC3 = human HDAC3 (Homo sapiens, UniProt O15379); assay: HDAC IC50 profiling, fluorescence-based assay; format: biochemical; details: result in words
[4] = Cell viability in PBMCs from healthy individuals; format: cell-based; details: human
[5] = tested on: aggresome accumulation in SEM cells; assay: Aggresome detection assay; format: cell-based; details: 18 h, at inhibitory concentration
How it was run: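 SEM cells (RPMI1640, 10% FCS, 37°C, 5% CO2) exposed to test compound 18 h, then stained for aggresomes and DNA with a Proteostat aggresome detection kit. Imaged by fluorescence microscopy (63X objective), or analysed by FACS, where the aggresome propensity factor is derived from relative mean fluorescence intensity.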

SEM cells [6] = assay: Cell cycle analysis; format: cell-based; details: 48 h, dose dependent
How it was run: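 SEM cells (RPMI1640, 10% FCS, 37°C, 5% CO2) exposed to test compound for 48 h, then permeabilised. DNA stained with propidium iodide and cell cycle distribution read by FACS.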

SEM cells [7] = assay: CFU assay; format: cell-based; details: 48 h exposure, colonies counted after 14 days
How it was run: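 SEM cells pretreated with test compound or control in liquid medium, then seeded in semisolid methylcellulose-based medium that also contains the compound or control. Colonies counted after 14 days.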

[8] = tested on: trypsin-like proteasome activity; assay: Cell-based Proteasome-Glo trypsin-like assay
How it was run: (§1)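 Cell-based Proteasome-Glo kits: a luminogenic peptide substrate is cleaved by the proteasome to aminoluciferin, which Ultra-Glo luciferase consumes to give luminescence proportional to the corresponding protease activity. Luminescence read on a plate reader.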

[9] = tested on: caspase-like proteasome activity; assay: Cell-based Proteasome-Glo caspase-like assay
How it was run: as §1

[10] = tested on: patients with relapsed or refractory multiple myeloma; details: cited from earlier work
[11] = tested on: peripheral blood derived mononuclear cells (PBMCs); assay: Cell viability in PBMCs from healthy individuals; format: cell-based; details: PBMCs from healthy individuals

human HDAC1, sequence (Q13547 whole entry): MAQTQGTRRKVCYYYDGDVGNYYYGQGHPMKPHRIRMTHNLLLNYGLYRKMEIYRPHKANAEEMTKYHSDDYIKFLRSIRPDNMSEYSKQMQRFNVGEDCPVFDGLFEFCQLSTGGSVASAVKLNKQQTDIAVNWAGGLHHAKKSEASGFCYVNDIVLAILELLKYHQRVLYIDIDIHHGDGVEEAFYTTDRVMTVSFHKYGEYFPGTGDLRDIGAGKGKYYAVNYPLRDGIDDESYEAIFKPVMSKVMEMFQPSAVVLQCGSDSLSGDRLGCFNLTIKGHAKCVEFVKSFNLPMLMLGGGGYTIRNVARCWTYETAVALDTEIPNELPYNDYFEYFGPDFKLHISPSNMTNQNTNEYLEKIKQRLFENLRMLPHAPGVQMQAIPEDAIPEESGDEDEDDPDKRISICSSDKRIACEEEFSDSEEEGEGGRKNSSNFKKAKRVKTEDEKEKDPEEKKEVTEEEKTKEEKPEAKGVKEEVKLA
human HDAC3, sequence (O15379 whole entry): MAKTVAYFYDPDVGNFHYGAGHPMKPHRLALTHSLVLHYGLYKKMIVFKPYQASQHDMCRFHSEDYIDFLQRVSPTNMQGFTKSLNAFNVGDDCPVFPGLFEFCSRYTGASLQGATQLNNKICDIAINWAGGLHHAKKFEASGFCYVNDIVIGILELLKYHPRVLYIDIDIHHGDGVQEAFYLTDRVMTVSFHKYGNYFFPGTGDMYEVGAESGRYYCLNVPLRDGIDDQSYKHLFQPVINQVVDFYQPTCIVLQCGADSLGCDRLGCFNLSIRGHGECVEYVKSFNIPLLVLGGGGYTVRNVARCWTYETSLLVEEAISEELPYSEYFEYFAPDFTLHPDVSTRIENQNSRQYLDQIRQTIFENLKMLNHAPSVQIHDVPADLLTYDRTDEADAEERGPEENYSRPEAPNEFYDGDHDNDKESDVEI
human HDAC3, sequence (Q9Y618 395-489 partner limits assumed): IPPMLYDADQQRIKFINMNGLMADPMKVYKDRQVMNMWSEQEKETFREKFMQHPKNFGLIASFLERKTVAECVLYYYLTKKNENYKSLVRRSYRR
human HDAC2, sequence (Q92769 whole entry): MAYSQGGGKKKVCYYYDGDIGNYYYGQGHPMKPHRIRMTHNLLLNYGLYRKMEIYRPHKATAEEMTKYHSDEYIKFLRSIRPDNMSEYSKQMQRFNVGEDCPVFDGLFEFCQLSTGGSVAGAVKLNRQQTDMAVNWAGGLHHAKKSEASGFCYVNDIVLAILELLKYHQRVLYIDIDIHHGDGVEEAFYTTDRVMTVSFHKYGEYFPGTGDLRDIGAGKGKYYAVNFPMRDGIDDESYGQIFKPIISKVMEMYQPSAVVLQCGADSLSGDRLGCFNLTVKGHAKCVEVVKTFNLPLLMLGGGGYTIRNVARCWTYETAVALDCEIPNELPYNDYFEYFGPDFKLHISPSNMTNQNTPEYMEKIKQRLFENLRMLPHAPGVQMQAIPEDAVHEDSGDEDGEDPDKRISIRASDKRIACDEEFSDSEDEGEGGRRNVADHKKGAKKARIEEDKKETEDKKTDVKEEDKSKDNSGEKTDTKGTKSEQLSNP

| Compound | proliferation of SEM cells (SEM cells [1]) | activity against HDAC2 (human HDAC2) | activity against HDAC1 (human HDAC1) | IC50 [2] | expression of cleaved PARP (marker of apoptosis) [3] | expression of acetyl-α tubulin and acetyl-histone H3 ([3]; compared to bortezomib) | activity against HDAC3 (human HDAC3) | IC50 at 72 h [4] | aggresome accumulation [5] | cell cycle effect (SEM cells [6]) | colony forming capacity (SEM cells [7]) | inhibition of trypsin-like proteasome activity [8] | inhibition of caspase-like proteasome activity [9] | response rate ([10]; ricolinostat in combination with bortezomib and dexamethasone) | toxicity and clinical responses as single agent ([10]; single agent) | IC50 against PBMCs, concentration range in words [11] |
| --- | --- | --- | --- | --- | --- | --- | --- | --- | --- | --- | --- | --- | --- | --- | --- | --- |
| C[C@H](NC(=O)[C@H](CC(=O)NCC(C)(C)C)NC(=O)c1ccc(C(=O)NO)cc1)C(=O)NCc1ccccc1 [RTS-V5, N^1-((S)-1-(((S)-1-(Benzylamino)-1-oxopropan-2-yl)amino)-4-(neopentylamino)-1,4-dioxobutan-2-yl)-N^4-hydroxyterephthalamide] | significantly inhibited | low activity | low activity | 1.51 to 5.23 µM | upregulated | enhanced the expression | low activity | > 25 µM | significantly blocked | arrested in S phase | significantly reduced | unable to inhibit | unable to inhibit |  |  |  |
| O=C(CCCCCCNC(=O)c1cnc(N(c2ccccc2)c2ccccc2)nc1)NO [Ricolinostat] |  |  |  |  |  |  |  |  |  |  |  |  |  | 37% | neither significant toxicity nor clinical responses | single-digit micromolar |
| CC(C)C[C@H](NC(=O)[C@H](Cc1ccccc1)NC(=O)c1cnccn1)B(O)O [bortezomib] |  |  |  |  |  |  |  |  |  |  |  |  |  |  |  | submicromolar |
